Calls of active or inactive are those of the source. The calls are words filed in the database; no cut-off is given here. Square brackets hold non-standard residues; d marks the D form. Peptide text beside a SMILES is read from it. * marks the point of attachment. Dnp = O=[N+]([O-])c1ccc(*)c([N+](=O)[O-])c1; Gla = N[C@@H](CC(C(=O)O)C(=O)O)C(=O)O; Aad = N[C@@H](CCCC(=O)O)C(=O)O

Data set [1] deals with MDA-MB-231. The data set is described as follows: Induction of opsonization in human MDA-MB-231 cells assessed as increase in recruitment of anti-FITC antibody to cell surface at 1 uM measured after 5 to 10 mins at pH 6 to 7.4 by Alexa Fluor 647 conjugated anti-FITC antibody based flow cytometry. The data set is classed as functional. In a few lines: (§1)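 Cells in suspension (350000 MDA-MB-231) given 1 μM pH-adjusted conjugate for 5 or 10 min at 37 °C, pH 7.4 or 6.0, washed, then Alexa Fluor 647 anti-FITC mouse mAb in PBS/10% FBS 30 min at 4 °C, PFA-fixed. Flow cytometry, ≥3000 events; fold over pH 7.4 antibody-only cells; mean ± SEM, n = 3.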

Data set [2] deals with MDA-MB-231. Briefly: Induction of opsonization in human MDA-MB-231 cells assessed as increase in recruitment of anti-FITC antibody to cell surface at 1 uM measured after 5 to 10 mins at pH 6 by Alexa Fluor 647 conjugated anti-FITC antibody based flow cytometry relative to pH 7.4. Type of data set: functional. In a few lines:
as §1
(Flow cytometry measures light scatter and fluorescence of single cells or particles in a stream.)

The test system of data set [3] is Lipid bilayer. Briefly: Binding affinity to POPC large unilamellar vesicle at 1:300 ratio measured after 30 mins at pH 5 to 7.4 by tryptophan fluorescence spectroscopic analysis. In a few lines: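 Peptide (7 μM final, from 20 μM stock in 5 mM sodium phosphate pH 8.0) with extruded 100 nm POPC LUVs at 1:300; pH set with HCl, 30 min RT before tryptophan emission spectra were recorded.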

Data set [4] has as its system Lipid bilayer. Briefly: Binding affinity to POPC large unilamellar vesicle at 1:300 ratio measured after 30 mins at pH 5 by circular dichroism spectroscopic analysis. In a few lines:
(§2)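 Peptide (20 μM stock in 5 mM sodium phosphate pH 8.0; 7 μM final) mixed with POPC LUVs (extruded, 100 nm pores) at 1:300, pH lowered with HCl, 30 min RT. Far-UV CD 260–200 nm in 0.1 cm cuvette, ≥5 scans averaged, liposome spectrum subtracted; expressed as mean residue molar ellipticity.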
For orientation: CD spectra are sensitive to the conformation of chiral molecules.

Data set [5] relates to Lipid bilayer. Briefly: Binding affinity to POPC large unilamellar vesicle at 1:300 ratio measured after 30 mins at pH 5 to 7.4 by circular dichroism spectroscopic analysis. In a few lines:
as §2

Data set [6] is described as follows: Drug internalization in human MDA-MB-231 cells assessed as increase in fluorescence at 1 uM measured after 30 mins at pH 6 to 7.4 in presence of FITC-labeled anti-human IgG by flow cytometric method. The data set is classed as ADME, cell-based. Conditions: mda-mb-231, pH 6, 0.5 h. In a few lines:
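Control for specificity: MDA-MB-231 treated with 1 μM conjugate at pH 7.4 or 6.0 (5–10 min, 37 °C), washed, then incubated ± 25 μg/mL FITC anti-human IgG in PBS/10% FBS, 30 min at 4 °C, fixed, read by flow cytometry.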

The test system of data set [7] is MDA-MB-231. The data set is described as follows: Induction of opsonization in human MDA-MB-231 cells assessed as increase in recruitment of anti-DNP antibody to cell surface at 1 uM measured after 5 to 10 mins at pH 6 to 7.4 by AlexaFluor-488-conjugated anti-DNP antibody based flow cytometry. Type of data set: functional. In a few lines:
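Conjugate pre-incubated 1 h RT at 20 μM in 5 mM sodium phosphate pH 9.0, diluted, then pH adjusted with citrate buffer. MDA-MB-231 (350000 cells, suspension) exposed to 1 μM for 5 or 10 min, 37 °C, pH 7.4 or 6.0, washed, stained with 25 μg/mL anti-DNP-A488 30 min at 4 °C, PFA-fixed. Flow cytometry, ≥3000 events; fold over pH 7.4 antibody-only cells.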

For the compound `CC[C@H](C)[C@H](NC(=O)[C@@H]1CCCN1C(=O)[C@H](CC(N)=O)NC(=O)[C@H](CCC(N)=O)NC(=O)[C@H](CCC(=O)O)NC(=O)[C@H](CSC1CC(=O)N(CCC(=O)NOCCOCCOCCOCCOCCOCCOCCOCCOCCOCCOCCOCCC(=O)NCCCNC(=O)c2ccc(-c3c4ccc(=O)cc-4oc4cc(O)ccc34)c(C(=O)O)c2)C1=O)NCC(N)=O)C(=O)N[C@@H](Cc1ccc(O)cc1)C(=O)N[C@@H](Cc1c[nH]c2ccccc12)C(=O)N[C@@H](C)C(=O)N[C@@H](CCCNC(=N)N)C(=O)N[C@@H](Cc1ccc(O)cc1)C(=O)N[C@@H](C)C(=O)N[C@@H](CC(=O)O)C(=O)N[C@@H](Cc1c[nH]c2ccccc12)C(=O)N[C@@H](CC(C)C)C(=O)N[C@@H](Cc1ccccc1)C(=O)N[C@H](C(=O)N[C@H](C(=O)N1CCC[C@H]1C(=O)N[C@@H](CC(C)C)C(=O)N[C@@H](CC(C)C)C(=O)N[C@@H](CC(C)C)C(=O)N[C@@H](CC(C)C)C(=O)N[C@@H](CCC(=O)O)C(=O)N[C@@H](CC(C)C)C(=O)N[C@@H](C)C(=O)N[C@@H](CC(C)C)C(=O)N[C@@H](CC(C)C)C(=O)N[C@H](C(=O)N[C@@H](CC(=O)O)C(=O)N[C@@H](C)C(=O)N[C@@H](CC(=O)O)C(=O)N[C@@H](CCC(=O)O)C(=O)NCC(=O)N[C@H](C(=O)NCC(N)=O)[C@@H](C)O)C(C)C)[C@@H](C)O)[C@@H](C)O` (some centres undefined), the result in data set [1] and in data set [3] was Active. Moreover, the “fold change (FC)” value in data set [2] amounted to 2.9.
As to `CC[C@H](C)[C@H](NC(=O)[C@@H]1CCCN1C(=O)[C@H](CC(N)=O)NC(=O)[C@H](CCC(N)=O)NC(=O)[C@H](CCC(=O)O)NC(=O)[C@H](CSC1CC(=O)N(CCC(=O)NOCCOCCOCCOCCOCCOCCC(=O)NCCCNC(=O)c2ccc(-c3c4ccc(=O)cc-4oc4cc(O)ccc34)c(C(=O)O)c2)C1=O)NCC(N)=O)C(=O)N[C@@H](Cc1ccc(O)cc1)C(=O)N[C@@H](Cc1c[nH]c2ccccc12)C(=O)N[C@@H](C)C(=O)N[C@@H](CCCNC(=N)N)C(=O)N[C@@H](Cc1ccc(O)cc1)C(=O)N[C@@H](C)C(=O)N[C@@H](CC(=O)O)C(=O)N[C@@H](Cc1c[nH]c2ccccc12)C(=O)N[C@@H](CC(C)C)C(=O)N[C@@H](Cc1ccccc1)C(=O)N[C@H](C(=O)N[C@H](C(=O)N1CCC[C@H]1C(=O)N[C@@H](CC(C)C)C(=O)N[C@@H](CC(C)C)C(=O)N[C@@H](CC(C)C)C(=O)N[C@@H](CC(C)C)C(=O)N[C@@H](CC(=O)O)C(=O)N[C@@H](CC(C)C)C(=O)N[C@@H](C)C(=O)N[C@@H](CC(C)C)C(=O)N[C@@H](CC(C)C)C(=O)N[C@H](C(=O)N[C@@H](CC(=O)O)C(=O)N[C@@H](C)C(=O)N[C@@H](CC(=O)O)C(=O)N[C@@H](CCC(=O)O)C(=O)NCC(=O)N[C@H](C(=O)NCC(N)=O)[C@@H](C)O)C(C)C)[C@@H](C)O)[C@@H](C)O` (some centres undefined), the outcome in data set [1] and in data set [3] was Active.
Consider `CC[C@H](C)[C@H](NC(=O)[C@@H]1CCCN1C(=O)[C@H](CC(N)=O)NC(=O)[C@H](CCC(N)=O)NC(=O)[C@H](CCC(=O)O)NC(=O)[C@H](CSC1CC(=O)N(CCC(=O)NOCCOCCOCCOCCOCCOCCOCCOCCOCCOCCOCCOCCOCCOCCOCCOCCOCCOCCOCCOCCOCCOCCOCCOCCC(=O)NCCCNC(=O)c2ccc(-c3c4ccc(=O)cc-4oc4cc(O)ccc34)c(C(=O)O)c2)C1=O)NCC(N)=O)C(=O)N[C@@H](Cc1ccc(O)cc1)C(=O)N[C@@H](Cc1c[nH]c2ccccc12)C(=O)N[C@@H](C)C(=O)N[C@@H](CCCNC(=N)N)C(=O)N[C@@H](Cc1ccc(O)cc1)C(=O)N[C@@H](C)C(=O)N[C@@H](CC(=O)O)C(=O)N[C@@H](Cc1c[nH]c2ccccc12)C(=O)N[C@@H](CC(C)C)C(=O)N[C@@H](Cc1ccccc1)C(=O)N[C@H](C(=O)N[C@H](C(=O)N1CCC[C@H]1C(=O)N[C@@H](CC(C)C)C(=O)N[C@@H](CC(C)C)C(=O)N[C@@H](CC(C)C)C(=O)N[C@@H](CC(C)C)C(=O)N[C@@H](CC(=O)O)C(=O)N[C@@H](CC(C)C)C(=O)N[C@@H](C)C(=O)N[C@@H](CC(C)C)C(=O)N[C@@H](CC(C)C)C(=O)N[C@H](C(=O)N[C@@H](CC(=O)O)C(=O)N[C@@H](C)C(=O)N[C@@H](CC(=O)O)C(=O)N[C@@H](CCC(=O)O)C(=O)NCC(=O)N[C@H](C(=O)NCC(N)=O)[C@@H](C)O)C(C)C)[C@@H](C)O)[C@@H](C)O` (some centres undefined), for which the result in data set [1], in data set [4] and in data set [3] was Active.
In the case of `CC[C@H](C)[C@H](NC(=O)[C@@H]1CCCN1C(=O)[C@H](CC(N)=O)NC(=O)[C@H](CCC(N)=O)NC(=O)[C@H](CCC(=O)O)NC(=O)[C@@H](N)CCCCNc1ccc([N+](=O)[O-])cc1[N+](=O)[O-])C(=O)N[C@@H](Cc1ccc(O)cc1)C(=O)N[C@@H](Cc1c[nH]c2ccccc12)C(=O)N[C@@H](C)C(=O)N[C@@H](CCCNC(=N)N)C(=O)N[C@@H](Cc1ccc(O)cc1)C(=O)N[C@@H](C)C(=O)N[C@@H](CC(=O)O)C(=O)N[C@@H](Cc1c[nH]c2ccccc12)C(=O)N[C@@H](CC(C)C)C(=O)N[C@@H](Cc1ccccc1)C(=O)N[C@H](C(=O)N[C@H](C(=O)N1CCC[C@H]1C(=O)N[C@@H](CC(C)C)C(=O)N[C@@H](CC(C)C)C(=O)N[C@@H](CC(C)C)C(=O)N[C@@H](CC(C)C)C(=O)N[C@@H](CC(=O)O)C(=O)N[C@@H](CC(C)C)C(=O)N[C@@H](C)C(=O)N[C@@H](CC(C)C)C(=O)N[C@@H](CC(C)C)C(=O)N[C@H](C(=O)N[C@@H](CC(=O)O)C(=O)N[C@@H](C)C(=O)N[C@@H](CC(=O)O)C(=O)N[C@@H](CCC(=O)O)C(=O)NCC(=O)N[C@H](C(=O)NCC(N)=O)[C@@H](C)O)C(C)C)[C@@H](C)O)[C@@H](C)O` (H-K(Dnp)EQNPIYWARYADWLFTTPLLLLDLALLVDADEGTG-NH2), the outcome in data set [5] and in data set [7] was Active. The Drug uptake entry in data set [6] is reported as “Not Active”.
Consider `CC[C@H](C)[C@H](NC(=O)[C@@H]1CCCN1C(=O)[C@H](CC(N)=O)NC(=O)[C@H](CCC(N)=O)NC(=O)[C@H](CCC(=O)O)NC(=O)[C@@H](N)CCCCNc1ccc([N+](=O)[O-])cc1[N+](=O)[O-])C(=O)N[C@@H](Cc1ccc(O)cc1)C(=O)N[C@@H](Cc1c[nH]c2ccccc12)C(=O)N[C@@H](C)C(=O)N[C@@H](CCCNC(=N)N)C(=O)N[C@@H](Cc1ccc(O)cc1)C(=O)N[C@@H](C)C(=O)N[C@@H](CC(C(=O)O)C(=O)O)C(=O)N[C@@H](Cc1c[nH]c2ccccc12)C(=O)N[C@@H](CC(C)C)C(=O)N[C@@H](Cc1ccccc1)C(=O)N[C@H](C(=O)N[C@H](C(=O)N1CCC[C@H]1C(=O)N[C@@H](CC(C)C)C(=O)N[C@@H](CC(C)C)C(=O)N[C@@H](CC(C)C)C(=O)N[C@@H](CC(C)C)C(=O)N[C@@H](CCCC(=O)O)C(=O)N[C@@H](CC(C)C)C(=O)N[C@@H](C)C(=O)N[C@@H](CC(C)C)C(=O)N[C@@H](CC(C)C)C(=O)N[C@H](C(=O)N[C@@H](CC(=O)O)C(=O)N[C@@H](C)C(=O)N[C@@H](CC(=O)O)C(=O)N[C@@H](CCC(=O)O)C(=O)NCC(=O)N[C@H](C(=O)NCC(N)=O)[C@@H](C)O)C(C)C)[C@@H](C)O)[C@@H](C)O` (H-K(Dnp)EQNPIYWARYA[Gla]WLFTTPLLLL[Aad]LALLVDADEGTG-NH2), for which the outcome in data set [5] and in data set [7] was Active. In addition, the Drug uptake result in data set [6] is “Not Active”.

Source of the values: ChEMBL document CHEMBL4354869, “pH-Dependent Grafting of Cancer Cells with Antigenic Epitopes Promotes Selective Antibody-Mediated Cytotoxicity” (J Med Chem, 2020).
